Results reported in ChEMBL document CHEMBL1134488, “Potent reversible inhibitors of the protein tyrosine phosphatase CD45” (J Med Chem, 2001).
Where a SMILES comes first, the peptide text is derived from it. The star is where a group is joined. Phenanthrenequinone2carbonyl = O=C1C(=O)c2cc(C(=O)*)ccc2-c2ccccc21; 3Phenanthroyl(9,10-dioxo) = O=C1C(=O)c2ccc(C(=O)*)cc2-c2ccccc21; X1 = O=C1C(=O)c2cc(N*)ccc2-c2ccccc21

Legend:
[1] = molecular target: T1, Receptor-type tyrosine-protein phosphatase C (Homo sapiens, UniProt P08575); experiment: In vitro inhibitory activity against the cytosolic portion of CD45 protein-tyrosine phosphatase using pNPP as the substrate
T1 sequence (P08575 whole entry): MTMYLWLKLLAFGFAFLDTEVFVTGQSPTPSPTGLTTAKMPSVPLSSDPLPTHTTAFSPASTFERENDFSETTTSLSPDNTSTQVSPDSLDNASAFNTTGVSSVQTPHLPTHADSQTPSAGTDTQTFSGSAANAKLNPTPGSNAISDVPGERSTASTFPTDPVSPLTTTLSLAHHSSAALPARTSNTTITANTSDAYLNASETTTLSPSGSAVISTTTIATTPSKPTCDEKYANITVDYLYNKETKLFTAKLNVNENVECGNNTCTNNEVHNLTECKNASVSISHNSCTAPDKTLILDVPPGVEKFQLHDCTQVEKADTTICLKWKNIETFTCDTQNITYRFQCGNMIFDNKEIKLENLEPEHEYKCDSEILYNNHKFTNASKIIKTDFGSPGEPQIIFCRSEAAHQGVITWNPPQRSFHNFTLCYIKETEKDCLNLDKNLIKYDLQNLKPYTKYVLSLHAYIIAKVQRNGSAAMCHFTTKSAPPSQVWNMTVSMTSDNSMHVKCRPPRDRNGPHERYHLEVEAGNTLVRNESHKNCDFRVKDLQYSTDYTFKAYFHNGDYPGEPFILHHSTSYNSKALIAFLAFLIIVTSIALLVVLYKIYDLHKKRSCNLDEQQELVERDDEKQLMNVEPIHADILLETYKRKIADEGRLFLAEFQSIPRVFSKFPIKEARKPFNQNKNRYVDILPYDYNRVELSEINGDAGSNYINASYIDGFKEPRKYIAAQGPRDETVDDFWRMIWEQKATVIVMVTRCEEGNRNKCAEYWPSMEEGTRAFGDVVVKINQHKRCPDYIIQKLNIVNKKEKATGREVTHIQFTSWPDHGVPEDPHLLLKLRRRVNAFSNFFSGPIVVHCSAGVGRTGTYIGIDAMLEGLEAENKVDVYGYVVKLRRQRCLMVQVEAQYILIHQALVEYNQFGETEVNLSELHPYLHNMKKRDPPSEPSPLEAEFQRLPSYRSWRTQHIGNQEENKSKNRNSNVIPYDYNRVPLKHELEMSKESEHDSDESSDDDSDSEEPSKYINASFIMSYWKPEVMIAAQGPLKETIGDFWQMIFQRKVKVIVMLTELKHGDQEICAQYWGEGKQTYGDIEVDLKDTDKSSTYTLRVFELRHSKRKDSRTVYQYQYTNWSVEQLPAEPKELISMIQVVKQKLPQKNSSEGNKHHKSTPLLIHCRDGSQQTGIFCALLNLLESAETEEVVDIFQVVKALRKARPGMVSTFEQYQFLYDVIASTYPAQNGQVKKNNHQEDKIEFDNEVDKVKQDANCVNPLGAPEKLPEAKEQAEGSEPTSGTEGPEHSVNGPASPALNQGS

T-cell [2] = experiment: Cytotoxicity measured against human T-cells; assay type: functional
T-cell [3] = experiment: In vitro inhibition of human T-cell proliferation; assay type: functional, cell-based
[4] = molecular target: T1, Receptor-type tyrosine-protein phosphatase C; experiment: Inhibitory concentration against CD45 protein-tyrosine phosphatase using lck-10 mer as substrate
[5] = molecular target: T2, Tyrosine-protein phosphatase non-receptor type 1 (Homo sapiens, UniProt P18031); experiment: Inhibitory concentration against PTP1B using lck as substrate
T2 sequence (P18031 whole entry): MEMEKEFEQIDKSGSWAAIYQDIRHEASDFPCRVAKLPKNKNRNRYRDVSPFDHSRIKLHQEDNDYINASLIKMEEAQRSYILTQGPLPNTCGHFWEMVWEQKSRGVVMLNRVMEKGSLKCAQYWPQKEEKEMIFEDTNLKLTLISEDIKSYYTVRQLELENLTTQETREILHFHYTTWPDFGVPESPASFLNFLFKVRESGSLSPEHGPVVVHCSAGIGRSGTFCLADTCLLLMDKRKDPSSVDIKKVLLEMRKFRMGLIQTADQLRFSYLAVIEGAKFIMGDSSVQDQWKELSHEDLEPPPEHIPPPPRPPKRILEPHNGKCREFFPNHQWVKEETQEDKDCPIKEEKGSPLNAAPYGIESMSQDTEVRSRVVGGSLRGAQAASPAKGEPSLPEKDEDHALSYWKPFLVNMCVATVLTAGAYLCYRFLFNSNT

Cathepsin S = Cathepsin S (Homo sapiens, UniProt P25774); experiment: Inhibitory concentration against Cathepsin S
Cathepsin S, sequence (P25774 whole entry): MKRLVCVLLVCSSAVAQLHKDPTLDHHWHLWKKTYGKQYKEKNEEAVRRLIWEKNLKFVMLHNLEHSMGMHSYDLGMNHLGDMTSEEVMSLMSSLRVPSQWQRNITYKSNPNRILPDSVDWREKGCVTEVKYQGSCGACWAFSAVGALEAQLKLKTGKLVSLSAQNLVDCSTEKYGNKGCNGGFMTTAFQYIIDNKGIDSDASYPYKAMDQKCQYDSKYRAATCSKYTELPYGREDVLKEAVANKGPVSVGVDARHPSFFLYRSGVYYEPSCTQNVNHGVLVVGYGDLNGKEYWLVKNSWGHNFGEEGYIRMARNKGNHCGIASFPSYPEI
Outline: (§1)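 Cysteine protease assays. Peptide substrates were CBZ-L-lysine p-nitrophenyl ester, Z-Phe-Arg-NH-Mec and Z-Val-Val-Arg-NH-Mec. Values are means of experiments run in triplicate, given in µM.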

Cathepsin B = Cathepsin B (Homo sapiens, UniProt P07858); experiment: Inhibitory concentration against Cathepsin B; outline: as §1
Procathepsin L = Procathepsin L (Homo sapiens, UniProt P07711); experiment: Inhibitory concentration against Cathepsin L; outline: as §1
Procathepsin L, sequence (P07711 whole entry): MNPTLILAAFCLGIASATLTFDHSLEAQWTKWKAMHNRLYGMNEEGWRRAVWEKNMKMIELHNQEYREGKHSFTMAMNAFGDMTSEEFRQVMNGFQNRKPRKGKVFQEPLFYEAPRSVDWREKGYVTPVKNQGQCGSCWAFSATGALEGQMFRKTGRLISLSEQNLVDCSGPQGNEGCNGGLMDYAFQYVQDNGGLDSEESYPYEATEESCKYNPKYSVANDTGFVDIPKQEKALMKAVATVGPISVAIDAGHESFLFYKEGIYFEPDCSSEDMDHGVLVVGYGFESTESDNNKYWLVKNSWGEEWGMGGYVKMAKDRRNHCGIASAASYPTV

[6] = molecular target: T3, Tyrosine-protein phosphatase non-receptor type 13 (Homo sapiens, UniProt Q12923); experiment: Inhibitory concentration against FAP-1 using lck-10 mer as substrate
T3 sequence (Q12923 whole entry): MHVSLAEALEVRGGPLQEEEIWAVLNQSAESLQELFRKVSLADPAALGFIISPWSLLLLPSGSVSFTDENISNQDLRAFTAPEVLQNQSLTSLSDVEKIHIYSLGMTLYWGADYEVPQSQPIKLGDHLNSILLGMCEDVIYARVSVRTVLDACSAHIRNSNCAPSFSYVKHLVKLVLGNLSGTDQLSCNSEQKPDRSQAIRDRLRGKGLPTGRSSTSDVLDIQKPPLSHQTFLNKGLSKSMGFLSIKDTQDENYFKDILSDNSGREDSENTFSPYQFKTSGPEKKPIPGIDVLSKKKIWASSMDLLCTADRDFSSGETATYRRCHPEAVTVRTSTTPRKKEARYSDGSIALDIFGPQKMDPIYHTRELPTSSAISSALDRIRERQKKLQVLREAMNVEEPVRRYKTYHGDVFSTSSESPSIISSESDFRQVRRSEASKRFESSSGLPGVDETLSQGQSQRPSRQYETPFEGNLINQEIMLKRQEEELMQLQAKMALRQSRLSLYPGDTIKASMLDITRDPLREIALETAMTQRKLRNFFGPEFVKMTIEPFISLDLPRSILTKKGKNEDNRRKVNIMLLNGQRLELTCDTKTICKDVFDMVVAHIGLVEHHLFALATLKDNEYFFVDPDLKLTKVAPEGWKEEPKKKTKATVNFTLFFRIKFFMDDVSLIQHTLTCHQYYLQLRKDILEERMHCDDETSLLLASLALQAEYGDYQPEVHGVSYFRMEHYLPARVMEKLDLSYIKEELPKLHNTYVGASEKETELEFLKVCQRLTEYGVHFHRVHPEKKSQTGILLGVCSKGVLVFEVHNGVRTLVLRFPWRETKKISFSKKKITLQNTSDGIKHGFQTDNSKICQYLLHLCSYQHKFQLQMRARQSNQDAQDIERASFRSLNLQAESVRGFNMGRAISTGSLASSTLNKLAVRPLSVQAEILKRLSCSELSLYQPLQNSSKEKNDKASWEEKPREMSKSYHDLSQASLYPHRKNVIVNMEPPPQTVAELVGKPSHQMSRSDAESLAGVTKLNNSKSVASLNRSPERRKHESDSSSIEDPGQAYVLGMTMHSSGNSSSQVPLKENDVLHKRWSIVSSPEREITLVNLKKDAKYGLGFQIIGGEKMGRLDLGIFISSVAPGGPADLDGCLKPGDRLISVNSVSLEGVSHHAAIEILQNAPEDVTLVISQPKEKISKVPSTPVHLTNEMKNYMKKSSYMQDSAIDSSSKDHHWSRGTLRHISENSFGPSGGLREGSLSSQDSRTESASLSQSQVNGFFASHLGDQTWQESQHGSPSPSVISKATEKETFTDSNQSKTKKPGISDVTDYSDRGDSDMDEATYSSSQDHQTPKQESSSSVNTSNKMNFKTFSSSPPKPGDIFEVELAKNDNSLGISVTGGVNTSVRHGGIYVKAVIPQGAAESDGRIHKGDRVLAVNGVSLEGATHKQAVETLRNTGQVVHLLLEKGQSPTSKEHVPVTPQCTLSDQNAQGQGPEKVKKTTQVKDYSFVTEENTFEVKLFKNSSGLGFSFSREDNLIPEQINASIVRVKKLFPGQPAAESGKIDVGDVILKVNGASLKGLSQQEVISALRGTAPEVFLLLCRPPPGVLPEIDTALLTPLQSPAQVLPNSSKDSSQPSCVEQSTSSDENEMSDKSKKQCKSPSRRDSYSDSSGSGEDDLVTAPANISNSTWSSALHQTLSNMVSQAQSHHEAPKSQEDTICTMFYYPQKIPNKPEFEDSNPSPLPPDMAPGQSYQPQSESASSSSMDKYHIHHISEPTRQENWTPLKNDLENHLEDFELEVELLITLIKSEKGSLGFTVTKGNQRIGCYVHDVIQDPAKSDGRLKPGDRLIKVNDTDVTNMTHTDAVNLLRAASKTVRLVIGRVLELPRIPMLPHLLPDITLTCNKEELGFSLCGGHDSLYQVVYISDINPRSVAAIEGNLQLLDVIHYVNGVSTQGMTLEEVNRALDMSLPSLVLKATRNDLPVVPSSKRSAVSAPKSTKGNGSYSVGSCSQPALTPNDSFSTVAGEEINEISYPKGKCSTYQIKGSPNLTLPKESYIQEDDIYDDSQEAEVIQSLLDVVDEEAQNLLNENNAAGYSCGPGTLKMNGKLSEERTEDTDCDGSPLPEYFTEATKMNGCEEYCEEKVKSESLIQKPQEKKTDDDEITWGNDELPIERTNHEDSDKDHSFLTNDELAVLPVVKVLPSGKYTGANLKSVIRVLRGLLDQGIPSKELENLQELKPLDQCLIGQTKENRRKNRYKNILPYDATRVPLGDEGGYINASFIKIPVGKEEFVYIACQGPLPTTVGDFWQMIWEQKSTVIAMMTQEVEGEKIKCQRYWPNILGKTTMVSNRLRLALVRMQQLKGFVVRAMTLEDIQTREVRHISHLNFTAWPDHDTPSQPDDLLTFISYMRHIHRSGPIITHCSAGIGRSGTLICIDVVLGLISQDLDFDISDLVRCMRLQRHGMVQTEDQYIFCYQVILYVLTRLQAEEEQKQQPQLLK

[7] = molecular target: T3, Tyrosine-protein phosphatase non-receptor type 13; experiment: Inhibitory concentration against FAP-1 pNPP
[8] = molecular target: T1, Receptor-type tyrosine-protein phosphatase C; experiment: Inhibitory concentration against CD45 protein-tyrosine phosphatase pNPP

Row | IC50 [1] [µM] | IC50 [5] [µM] | Structure (SMILES) | CC50 (T-cell [2]) [µM] | IC50 (T-cell [3]) [µM] | also measured
1 | > 30 |  | O=C1C=C(NCCCN2CCCCC2)c2ccccc2C1=O |  |  | 
2 | 5.4 |  | O=C1C(=O)c2cc(NC(=O)c3c(Cl)cc(Cl)cc3Cl)ccc2-c2ccccc21 | 12 | 1.3 | 
3 | 0.7 |  | COC(=O)CCCCCCC(=O)Nc1ccc2c(c1)-c1ccccc1C(=O)C2=O | 28 | 1.3 | 
4 |  | 19 | O=C1C(=O)c2cc(-c3cc4ccccc4o3)ccc2-c2ccccc21 | 3.6 |  | IC50 [4]: > 30 µM
5 | > 30 |  | O=C1C=C(Nc2ccccc2)c2ccccc2C1=O |  |  | 
6 | > 30 |  | O=C(O)CC/N=C1\C=C(O)C(=O)c2ccccc21 |  |  | 
7 | 0.8 | 18 | O=C1C(=O)c2cc(-c3ccccc3F)ccc2-c2ccccc21 | 8.4 |  | IC50 [4]: > 30 µM
8 |  | > 30 | O=C1C(=O)c2ccoc2-c2ccccc21 | 3.5 |  | 
9 |  | > 30 | CC(C)(C)OC(=O)CNC(=O)c1ccc2c(c1)C(=O)C(=O)c1ccccc1-2 | 10 | 0.4 | 
10 |  |  | COC(=O)CCCCCCC(=O)Nc1ccc2c(c1)C(=O)C(=O)c1ccccc1-2 | 14 |  | IC50 (Cathepsin S): > 10 µM; IC50 (Cathepsin B): > 10 µM; IC50 (Procathepsin L): > 10 µM; IC50 [6]: > 30 µM; IC50 [7]: 9.9 µM
11 |  | > 30 | O=C1C(=O)c2cccnc2-c2ccccc21 | 2.4 | 0.2 | IC50 [4]: 3.1 µM; IC50 (Cathepsin S): 0.4 µM; IC50 [8]: 1.4 µM; IC50 (Cathepsin B): > 10 µM; IC50 (Procathepsin L): 0.6 µM; IC50 [6]: > 30 µM; IC50 [7]: 14 µM
12 | 0.8 | > 30 | CCCC(=O)Nc1ccc2c(c1)-c1ccccc1C(=O)C2=O | 9.1 | 0.8 | IC50 [4]: 5.2 µM
13 |  | 18 | O=C(Nc1ccc2c(c1)C(=O)C(=O)c1ccccc1-2)c1ccccc1F | 20 | 3.1 | IC50 [4]: 11 µM; IC50 (Cathepsin S): 9 µM; IC50 [8]: 0.6 µM; IC50 (Cathepsin B): > 10 µM; IC50 (Procathepsin L): 0.4 µM; IC50 [6]: 20 µM; IC50 [7]: 0.6 µM
14 |  | 16 | COc1ccccc1-c1ccc2c(c1)C(=O)C(=O)c1ccccc1-2 | 9.5 |  | IC50 [4]: > 30 µM
15 |  | > 30 | CC(C)(C)C(=O)Nc1ccc2c(c1)C(=O)C(=O)c1ccccc1-2 | 3.5 |  | IC50 [4]: 3.8 µM; IC50 (Cathepsin S): 0.4 µM; IC50 (Cathepsin B): > 10 µM; IC50 (Procathepsin L): 0.5 µM; IC50 [6]: > 30 µM; IC50 [7]: 7 µM
16 | 1.2 | > 30 | O=C(Nc1ccc2c(c1)-c1ccccc1C(=O)C2=O)c1ccccc1F | 15 | 2.9 | IC50 [4]: 5.8 µM

Row | IC50 [1] [µM] | IC50 [5] [µM] | Structure (SMILES) | CC50 (T-cell [2]) [µM] | IC50 (T-cell [3]) [µM] | also measured
17 | 1.1 |  | CC(=O)NC(CCC(N)=O)C(=O)N[C@@H](CC(=O)Nc1ccc2c(c1)C(=O)C(=O)c1ccccc1-2)C(=O)O (stereo not given in full) |  | > 30 | 
18 |  |  | COC(=O)CCC(=O)Nc1cccc2c1C(=O)C(=O)c1ccccc1-2 | 9 | 0.5 | IC50 (Cathepsin B): > 10 µM; IC50 [6]: > 30 µM; IC50 [7]: 4.4 µM
19 |  |  | COC(=O)CCC(=O)Nc1ccc2c(c1)C(=O)C(=O)c1cc(NC(=O)CCC(=O)OC)ccc1-2 | 7 |  | IC50 [4]: 2.9 µM; IC50 (Cathepsin S): > 10 µM; IC50 (Cathepsin B): > 10 µM; IC50 (Procathepsin L): 5.4 µM; IC50 [6]: > 30 µM; IC50 [7]: 12 µM
20 | 0.4 |  | O=C1C(=O)c2cc(Br)ccc2-c2ccccc21 | 5 | 0.6 | 
21 |  | 18 | O=C(COCc1ccccc1)Nc1ccc2c(c1)C(=O)C(=O)c1ccccc1-2 | 14 | 1 | 
22 | 0.6 |  | CC(C)(C)OC(=O)CNC(=O)c1ccc2c(c1)-c1ccccc1C(=O)C2=O | 3.2 | 0.32 | 
23 | 0.9 |  | N=C(N)NCCC[C@H](NC(=O)c1ccc2c(c1)C(=O)C(=O)c1ccccc1-2)C(=O)N[C@@H](CCC(=O)O)C(=O)N1CCC[C@H]1C(=O)N[C@@H](CCCNC(=N)N)C(=O)N[C@@H](CCC(=O)O)C(=O)O (Phenanthrenequinone2carbonyl-REPRE-OH) | > 30 | 20 | 
24 |  |  | NC(=O)CC[C@H](NC(=O)[C@@H]1CCCN1C(=O)[C@H](CCC(=O)O)NC(=O)CNC(=O)c1ccc2c(c1)-c1ccccc1C(=O)C2=O)C(=O)N1CCC[C@H]1C(=O)O ({3Phenanthroyl(9,10-dioxo)}-GEPQP-OH) | > 30 | > 30 | 
25 |  |  | NC(=O)CC[C@H](NC(=O)CNC(=O)c1ccc2c(c1)-c1ccccc1C(=O)C2=O)C(=O)NCC(=O)N[C@@H](CCC(=O)O)C(=O)N1CCC[C@H]1C(=O)O ({3Phenanthroyl(9,10-dioxo)}-GQGEP-OH) | > 30 | > 30 | 
26 |  |  | NC(=O)CC[C@H](NC(=O)CNC(=O)c1ccc2c(c1)-c1ccccc1C(=O)C2=O)C(=O)NCC(=O)N[C@@H](CCC(N)=O)C(=O)N1CCC[C@H]1C(=O)O ({3Phenanthroyl(9,10-dioxo)}-GQGQP-OH) | > 30 | 20 | 
27 |  |  | NC(=O)CC[C@H](NC(=O)[C@@H]1CCCN1C(=O)[C@H](CCC(N)=O)NC(=O)CNC(=O)c1ccc2c(c1)-c1ccccc1C(=O)C2=O)C(=O)N1CCC[C@H]1C(=O)O ({3Phenanthroyl(9,10-dioxo)}-GQPQP-OH) | > 30 | > 30 | 
28 |  |  | NC(=O)CC[C@H](NC(=O)c1ccc2c(c1)-c1ccccc1C(=O)C2=O)C(=O)N[C@@H](CCC(=O)O)C(=O)NCC(=O)N[C@@H](CCC(N)=O)C(=O)N1CCC[C@H]1C(=O)O ({3Phenanthroyl(9,10-dioxo)}-QEGQP-OH) | > 30 | 16 | 
29 |  |  | NC(=O)CC[C@H](NC(=O)c1ccc2c(c1)-c1ccccc1C(=O)C2=O)C(=O)N[C@@H](CCC(=O)O)C(=O)N1CCC[C@H]1C(=O)N[C@@H](CCC(N)=O)C(=O)N1CCC[C@H]1C(=O)O ({3Phenanthroyl(9,10-dioxo)}-QEPQP-OH) | > 30 | 5 | 
30 |  |  | NC(=O)CC[C@H](NC(=O)c1ccc2c(c1)-c1ccccc1C(=O)C2=O)C(=O)N[C@@H](CCC(N)=O)C(=O)NCC(=O)N[C@@H](CCC(N)=O)C(=O)N1CCC[C@H]1C(=O)O ({3Phenanthroyl(9,10-dioxo)}-QQGQP-OH) | > 30 | 14.5 | 
31 |  |  | NC(=O)CC[C@H](NC(=O)c1ccc2c(c1)-c1ccccc1C(=O)C2=O)C(=O)N[C@@H](CCC(N)=O)C(=O)N1CCC[C@H]1C(=O)N[C@@H](CCC(N)=O)C(=O)N1CCC[C@H]1C(=O)O ({3Phenanthroyl(9,10-dioxo)}-QQPQP-OH) | > 30 | > 30 | 
32 |  |  | O=C1C=Cc2ccccc2C1=O [1,2-NAPHTHOQUINONE] | > 30 | 7 | 

Row | Structure (SMILES) | IC50 [1] [µM] | IC50 [5] [µM] | CC50 (T-cell [2]) [µM] | IC50 (T-cell [3]) [µM] | also measured
33 | O=C1C(=O)c2cccc([N+](=O)[O-])c2-c2ccc([N+](=O)[O-])cc21 | > 30 |  | > 30 | > 30 | 
34 | CC(=O)N[C@@H](CCC(=O)O)C(=O)NCC(=O)N[C@@H](CCC(N)=O)C(=O)N[C@@H](CC(=O)Nc1ccc2c(c1)C(=O)C(=O)c1ccccc1-2)C(=O)O (Ac-EGQD(X1)-OH) | 1.5 |  |  | > 30 | 
35 | O=C1C(=O)c2ccccc2-c2ccccc21 [9,10-PHENANTHRENEQUINONE] |  | > 30 | 1.3 | 0.3 | 
